Screening results from PubChem.
Most compounds without a hit are left out; they make up all but 2.4% or so of the library.
HNF4A DNA FP: change in binding of human HNF4 alpha to DNA; HNF4a-FITC DNA binding, fluorescence polarization, 1 h; hit rate 0.3% among 360,000; activity change, % at 10 µM; AID 1224865; in the data active = activity change above about 30%, passing the limit was not always enough
CSN inh: blocks human CSN-mediated cullin deneddylation | Q92905 | Purified CSN, SCF-Nedd8-OG deneddylation, fluorescence polarization | inhibition, % at 12.5 µM | hit rate 0.38% among 360,000 | AID 651999;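 active = pattern-corrected inhibition above about 35%, with an unprinted fluorescence ratio check between 0.5 and 1.5, limit read from the data, passing the limit was not always enough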;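 also: 0% = enzyme with substrate and 100% = substrate without enzyme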
Target sequence (Q92905 whole entry, looked up, one chain of several): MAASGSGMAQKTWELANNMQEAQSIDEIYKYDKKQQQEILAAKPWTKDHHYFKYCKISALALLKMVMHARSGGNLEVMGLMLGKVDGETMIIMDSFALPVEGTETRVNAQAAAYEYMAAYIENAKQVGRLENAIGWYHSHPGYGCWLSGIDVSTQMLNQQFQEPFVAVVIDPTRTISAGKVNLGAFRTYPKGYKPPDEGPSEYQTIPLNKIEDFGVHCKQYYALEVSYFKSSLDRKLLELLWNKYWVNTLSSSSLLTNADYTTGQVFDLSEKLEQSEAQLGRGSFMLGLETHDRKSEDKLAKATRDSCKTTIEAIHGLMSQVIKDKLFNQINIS
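Assay system: purified human Csn5 enzyme expressed in HEK293T cells; measure: % inhibition; also added: SCFSkp2-Nedd8OG substrate at 10 nM final; technique: fluorescence polarization; times: reaction 90 min, room temperature; medium: Tris buffer pH 7.5, NaCl, DTT, Tween-20, trehalose, ovalbumin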
Neddyl block: blocks human cullin neddylation. inhibition, % at 25 µM. hit rate 0.58% among 360,000. TR-FRET cullin neddylation, biochemical; in the data active = inhibition above about 36%
TPT1 inh: blocks Candida albicans tRNA 2'-phosphotransferase. recombinant caTPT1, FP RNA substrate dephosphorylation. inhibition, % at 5 µM. hit rate 0.81% among 300,000;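 active = inhibition above the mean of all tested compounds plus 3 SD, set per screening campaign, cut at about 24% in these data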;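 also: plate controls were DMSO alone for no effect and ferristatin control at 100 nM for full effect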
Rpn11 inh: Rpn11 (human) deubiquitinase inhibition | inhibition, % at 20 µM | hit rate 0.59% among 360,000 | human 26S proteasome, Ub4-pepOG fluorescence polarization; 20S core pre-blocked with epoxomicin;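 active = inhibition at 20 µM, scaled to each plate's controls, above about 33%, limit read from the data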
Rin1 Abl inh: inhibitors of human Rin1-Abl protein interaction; hit rate 0.4% among 360,000; inhibition, % at 7.35 µM; AID 588664; TR-FRET Rin1/Abl binding, biochemical; in the data active = inhibition above about 5%, passing the limit was not always enough
caTPT1 confirm: TPT1 (C. albicans) inhibition, confirmation. inhibition, % at 5 µM. AID 2149. shares compounds with TPT1 inh. recombinant caTPT1, fluorescence polarization, RNase T1 coupled. hit rate 74% among 2,400;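 active = inhibition above the primary screen limit, the mean inhibition of all tested compounds plus 3 SD, cut at about 25% in these data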
RNase T1 counter: counter-screen for TPT1 inhibitors: inhibitors of Aspergillus oryzae RNase T1 | shares compounds with TPT1 inh | RNase T1 cleavage, fluorescence polarization, 1536-well | inhibition, % at 5 µM | hit rate 83% among 2,400;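 active = inhibition above the solvent-only control well mean plus 3 SD, limit set per screening run, cut at about 23% in these data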;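 also: plate controls were DMSO wells with enzyme for no effect and wells without RNase T1 for full effect; inhibitors block cleavage so intact labeled substrate keeps polarization high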
Target sequence (P00651 whole entry, looked up): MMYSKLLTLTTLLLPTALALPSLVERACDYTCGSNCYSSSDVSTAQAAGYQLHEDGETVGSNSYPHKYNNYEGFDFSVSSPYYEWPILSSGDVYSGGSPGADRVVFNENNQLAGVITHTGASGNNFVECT
* = called active by the depositor.

`COc1ccc(OC)c(Nc2nc(-c3cccs3)cs2)c1` gave HNF4A DNA FP 2.2, CSN inh 11.5, Neddyl block -17.7, TPT1 inh 1.9, Rpn11 inh 29.2 and Rin1 Abl inh 2.2.
`CCOc1cc([N+](=O)[O-])cc2c1C(=O)Nc1ccccc1O2` gave HNF4A DNA FP 14.3, CSN inh 43.3*, Neddyl block -10.6, TPT1 inh 29.8*, Rin1 Abl inh -2.0, caTPT1 confirm 44.4* and RNase T1 counter 54.7*.
`CNC(=O)c1[nH]cnc1C(=O)Nc1ccccn1` gave HNF4A DNA FP 2.2, CSN inh -2.7, Neddyl block 16.2, TPT1 inh 93.6*, Rpn11 inh -2.4, Rin1 Abl inh -0.2, caTPT1 confirm 3.6 and RNase T1 counter 7.7.
Screening O=[N+]([O-])c1ccc(N/N=C\c2ccccc2OCc2ccccc2)cc1 returned HNF4A DNA FP 26.8, CSN inh 15.8, Neddyl block -22.6, TPT1 inh 85.3*, Rpn11 inh 37.1, Rin1 Abl inh 1.3, caTPT1 confirm 101.3* and RNase T1 counter 107.8*.
For OCC1OC(Oc2c[nH]c3ccccc23)C(O)C(O)C1O (configuration not stated) the results were HNF4A DNA FP -3.0, CSN inh -1.0, Neddyl block 9.3, TPT1 inh 4.0, Rpn11 inh 8.5 and Rin1 Abl inh -1.1.
Screening CCOC(=O)C1Nc2ccc(Br)cc2C2C=CCC12 (configuration not stated) returned HNF4A DNA FP -2.7, CSN inh 4.2, Neddyl block -51.6, TPT1 inh 3.5, Rpn11 inh 3.3 and Rin1 Abl inh 2.9.
CCc1cc(CC)c(/C=N/NC(N)=O)c(CC)c1 was read as HNF4A DNA FP -3.7, CSN inh 5.3, Neddyl block -1.9, TPT1 inh 0.6, Rpn11 inh -4.1 and Rin1 Abl inh 1.9.
For O=C(CNS(=O)(=O)c1cccc2nsnc12)NCCc1ccccc1 the results were HNF4A DNA FP 3.1, CSN inh -2.4, Neddyl block -29.5, TPT1 inh 1.8, Rpn11 inh -12.4 and Rin1 Abl inh 0.7.
O=C(c1cc2nc(-c3ccco3)cc(C(F)(F)F)n2n1)N1CCN(c2ccccc2)CC1 was read as HNF4A DNA FP 1.8, CSN inh 3.7, Neddyl block 9.0, TPT1 inh 3.5, Rpn11 inh 1.9 and Rin1 Abl inh 0.3.
O=C(COC(=O)CNC(=O)c1ccc(Cl)cc1Cl)Nc1cccc(S(=O)(=O)N2CCCC2)c1 was read as HNF4A DNA FP 5.0, CSN inh -0.6, Neddyl block 9.7, TPT1 inh 0.0, Rpn11 inh -0.9 and Rin1 Abl inh 0.1.
CNC(=O)NC(=O)CSc1ccc(S(=O)(=O)N(C)C2CCCCC2)cn1 was read as HNF4A DNA FP -0.9, CSN inh -4.1, Neddyl block 9.6, Rpn11 inh 5.8 and Rin1 Abl inh 2.2.
Screening Cc1ccc(-c2cc(C(=O)O)c3sc(N4CCCCC4)nc3n2)cc1 returned HNF4A DNA FP 1.2, CSN inh -6.7, TPT1 inh 27.3*, Rpn11 inh 15.9, Rin1 Abl inh -4.4, caTPT1 confirm 5.4 and RNase T1 counter 10.2.
`O=C1CSC(=S)N1/N=C/c1cc(Br)c(O)c(Br)c1` gave HNF4A DNA FP 158.2, CSN inh -72.7, Neddyl block -43.5, TPT1 inh 81.7*, Rin1 Abl inh -1.8, caTPT1 confirm 75.0* and RNase T1 counter 83.7*.
Screening N#C/C(=C\c1cn(CCOc2ccccc2F)c2ccccc12)C(=O)NCc1cccs1 returned HNF4A DNA FP -3.7, CSN inh -2.5, Neddyl block 33.0, TPT1 inh 9.9, Rpn11 inh -0.9 and Rin1 Abl inh -0.2.
N#Cc1cc(C(=O)c2ccccc2O)cn(-c2nccs2)c1=O was read as HNF4A DNA FP 7.8, CSN inh 18.6, Neddyl block -44.0, TPT1 inh 43.7*, Rin1 Abl inh -3.3, caTPT1 confirm 41.5* and RNase T1 counter 52.0*.
